In brackets after ≈: the same amount, converted by molar mass. Activity calls are given as the source filed them. No cut-off for these calls is given here.
Assays:
SGC-7901 [1] = experiment: Cytotoxicity against human SGC7901 cells after 72 hrs by MTT assay; assay type: functional, cell-based; details: for IC50: Homo sapiens, SGC-7901, 72 h
How it was run: (§1)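 Cells seeded at 2 × 10⁴ per well and grown to subconfluence before treatment. MTT (5 mg/mL stock in PBS) added, then 4 h incubation for formazan formation. Formazan dissolved in DMSO and absorbance read at 570 nm. IC50 determined from concentration-dependent inhibition. Assays run in triplicate across three independent experiments, reported as mean ± S.D.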

HepG2 [2] = experiment: Cytotoxicity against human HepG2 cells after 72 hrs by MTT assay; assay type: functional, cell-based; details: for IC50: Homo sapiens, HepG2, 72 h; how it was run: as §1
NCI-H460 [3] = experiment: Cytotoxicity against human NCI-H460 cells after 72 hrs by MTT assay; assay type: functional, cell-based; details: for IC50: Homo sapiens, NCI-H460, 72 h; how it was run: as §1
BGC-823 [4] = experiment: Cytotoxicity against human BGC823 cells after 72 hrs by MTT assay; assay type: functional, cell-based; details: for IC50: Homo sapiens, BGC-823, 72 h; how it was run: as §1
SGC-7901 [5] = experiment: Cytotoxicity against human SGC7901 cells assessed as growth inhibition at 40 ug/mL after 72 hrs by MTT assay; assay type: functional; details: SGC-7901, 72 h, read-out: GI
How it was run: (§2)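 Growth inhibition by MTT after seeding at 2 × 10⁴ cells per well and growth to subconfluence, with 5-FU as positive control. MTT stock 5 mg/mL in PBS, 4 h formazan formation, then DMSO solubilisation and A570 read. Triplicate wells, three independent experiments, mean ± S.D.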

HepG2 [6] = experiment: Cytotoxicity against human HepG2 cells assessed as growth inhibition at 40 ug/mL after 72 hrs by MTT assay; assay type: functional; details: HepG2, 72 h, read-out: GI; how it was run: as §2
NCI-H460 [7] = experiment: Cytotoxicity against human NCI-H460 cells assessed as growth inhibition at 40 ug/mL after 72 hrs by MTT assay; assay type: functional; details: NCI-H460, 72 h, read-out: GI; how it was run: as §2
BGC-823 [8] = experiment: Cytotoxicity against human BGC823 cells assessed as growth inhibition at 40 ug/mL after 72 hrs by MTT assay; assay type: functional; details: BGC-823, 72 h, read-out: GI; how it was run: as §2
SGC-7901 [9] = experiment: Cytotoxicity against human SGC7901 cells assessed as change in cell morphology at 20 ug/mL after 48 hrs by inverted microscopy; assay type: functional, cell-based
NCI-H460 [10] = experiment: Cytotoxicity against human NCI-H460 cells assessed as change in cell morphology at 20 ug/mL after 48 hrs by inverted microscopy; assay type: functional, cell-based

Compound | IC50 (SGC-7901 [1]) [µg/mL] | IC50 (HepG2 [2]) [µg/mL] | IC50 (NCI-H460 [3]) [µg/mL] | IC50 (BGC-823 [4]) [µg/mL] | Activity (HepG2 [2]) | Activity (BGC-823 [4]) | inhibition of growth at 40 µg/mL (SGC-7901 [5]) [%] | inhibition of growth at 40 µg/mL (HepG2 [6]) [%] | inhibition of growth at 40 µg/mL (NCI-H460 [7]) [%] | inhibition of growth at 40 µg/mL (BGC-823 [8]) [%] | Activity (SGC-7901 [9]) | Activity (NCI-H460 [10]) | growth inhibition (GI) (SGC-7901 [1]) [%] | growth inhibition (GI) (HepG2 [2]) [%] | growth inhibition (GI) (NCI-H460 [3]) [%] | growth inhibition (GI) (BGC-823 [4]) [%]
Cn1cc(C(Nc2ccccn2)c2ccccc2Cl)c2ccccc21 (centres undefined) | 27.1 (≈ 77.9 µM) | 26.5 (≈ 76.2 µM) | 66.7 (≈ 192 µM) | 39.2 (≈ 113 µM) | – | – | – | – | – | – | – | – | – | – | – | –
Cn1cc(C(Nc2ccccn2)c2ccc(F)cc2)c2ccccc21 (centres undefined) | 51.9 (≈ 157 µM) | 38.6 (≈ 116 µM) | 49.1 (≈ 148 µM) | 51.6 (≈ 156 µM) | – | – | – | – | – | – | – | – | – | – | – | –
Fc1ccccc1C(Nc1nc2ccccc2s1)c1c[nH]c2ccccc12 (centres undefined) | 9.4 (≈ 25.2 µM) | 7 (≈ 18.7 µM) | 12.1 (≈ 32.4 µM) | 8.1 (≈ 21.7 µM) | Dose-dependent effect | Dose-dependent effect | – | – | – | – | – | – | – | – | – | –
c1ccc(NC(c2ccncc2)c2c[nH]c3ccccc23)nc1 (centres undefined) | > 100 | > 100 | > 100 | > 100 | – | – | – | – | – | – | – | – | – | – | – | –
CN(C)Cc1c[nH]c2ccccc12 [GRAMINE] | 77.3 (≈ 444 µM) | > 100 | 74.5 (≈ 428 µM) | 62.8 (≈ 360 µM) | – | – | – | – | – | – | – | – | – | – | – | –
Cn1cc(C(Nc2ccccn2)c2ccc(Cl)cc2)c2ccccc21 (centres undefined) | 25 (≈ 71.9 µM) | 25.5 (≈ 73.3 µM) | 32.1 (≈ 92.3 µM) | 30.8 (≈ 88.5 µM) | – | – | 70.8 | 73.6 | – | – | – | – | – | – | – | –
Fc1ccc(C(Nc2ccccn2)c2c[nH]c3ccccc23)cc1 (centres undefined) | 21.5 (≈ 67.7 µM) | 23 (≈ 72.5 µM) | 24 (≈ 75.6 µM) | 21.8 (≈ 68.7 µM) | – | – | 71.4 | 71.4 | 71.4 | 71.4 | – | – | – | – | – | –
Cn1cc(C(Nc2ccccn2)c2ccccc2F)c2ccccc21 (centres undefined) | 86.2 (≈ 260 µM) | 43.2 (≈ 130 µM) | 92.6 (≈ 279 µM) | 64.2 (≈ 194 µM) | – | – | – | – | – | – | – | – | – | – | – | –
Cn1cc(C(Nc2ccccn2)c2ccncc2)c2ccccc21 (centres undefined) | 37.9 (≈ 121 µM) | 42.5 (≈ 135 µM) | 56 (≈ 178 µM) | 47.1 (≈ 150 µM) | – | – | – | – | – | – | – | – | – | – | – | –
Clc1ccc(C(Nc2ccccn2)c2c[nH]c3ccccc23)cc1 (centres undefined) | 19.2 (≈ 57.5 µM) | 18.6 (≈ 55.7 µM) | 17.4 (≈ 52.1 µM) | 22.8 (≈ 68.3 µM) | – | – | 71.4 | 71.4 | 71.4 | 71.4 | – | – | – | – | – | –
Clc1ccccc1C(Nc1nc2ccccc2s1)c1c[nH]c2ccccc12 (centres undefined) | 10.5 (≈ 26.9 µM) | 9 (≈ 23.1 µM) | 13.2 (≈ 33.9 µM) | 8.1 (≈ 20.8 µM) | – | – | – | – | – | – | Active | Active | – | – | – | –
Cn1cc(C(Nc2nc3ccccc3s2)c2ccccc2F)c2ccccc21 (centres undefined) | > 100 | > 100 | > 100 | > 100 | – | – | – | – | – | – | – | – | – | – | – | –
c1ccc(NC(c2ccccn2)c2c[nH]c3ccccc23)nc1 (centres undefined) | 51.4 (≈ 171 µM) | > 100 | > 100 | 46.9 (≈ 156 µM) | – | – | – | – | – | – | – | – | – | – | – | –
Fc1ccc(C(c2c[nH]c3ccccc23)n2cncn2)cc1 (centres undefined) | 8.2 (≈ 28.1 µM) | 8.4 (≈ 28.7 µM) | 10.7 (≈ 36.6 µM) | 10.3 (≈ 35.2 µM) | Dose-dependent effect | Dose-dependent effect | – | – | – | – | – | – | – | – | – | –
Clc1ccccc1C(Nc1ccccn1)c1c[nH]c2ccccc12 (centres undefined) | 14.9 (≈ 44.6 µM) | 13.1 (≈ 39.2 µM) | 12.2 (≈ 36.5 µM) | 22.7 (≈ 68 µM) | – | – | 71.4 | 71.4 | 71.4 | 71.4 | Active | Active | – | – | – | –
Fc1ccc(C(c2c[nH]c3ccccc23)n2cccn2)cc1 (centres undefined) | 8.5 (≈ 29.2 µM) | 8 (≈ 27.5 µM) | 8.5 (≈ 29.2 µM) | 5.7 (≈ 19.6 µM) | Dose-dependent effect | Dose-dependent effect | – | – | – | – | Active | Active | – | – | – | –
Cn1cc(C(Nc2ccccn2)c2ccc(C(F)(F)F)cc2)c2ccccc21 (centres undefined) | 13.8 (≈ 36.2 µM) | 12.9 (≈ 33.8 µM) | 16 (≈ 42 µM) | 16.8 (≈ 44 µM) | – | – | 71.4 | 71.4 | 71.4 | 71.4 | – | – | – | – | – | –
O=c1[nH]cc(F)c(=O)[nH]1 [FLUOROURACIL] | 8.7 (≈ 66.9 µM) | 9.3 (≈ 71.5 µM) | 7.2 (≈ 55.4 µM) | 8.2 (≈ 63 µM) | Dose-dependent effect | Dose-dependent effect | – | – | – | – | – | – | 66.8 | 66.8 | 66.8 | 66.8
FC(F)(F)c1ccc(C(Nc2ccccn2)c2c[nH]c3ccccc23)cc1 (centres undefined) | 13.5 (≈ 36.7 µM) | 12.1 (≈ 32.9 µM) | 8.6 (≈ 23.4 µM) | 10.1 (≈ 27.5 µM) | – | – | 71.4 | 71.4 | 71.4 | 71.4 | Active | Active | – | – | – | –
Cn1cc(C(Nc2ccccn2)c2ccccn2)c2ccccc21 (centres undefined) | > 100 | > 100 | > 100 | > 100 | – | – | – | – | – | – | – | – | – | – | – | –
c1ccc(C(Nc2ccccn2)c2c[nH]c3ccccc23)cc1 (centres undefined) | 24.9 (≈ 83.2 µM) | 27.6 (≈ 92.2 µM) | 35.3 (≈ 118 µM) | 29.4 (≈ 98.2 µM) | – | – | – | – | – | – | – | – | – | – | – | –
Fc1ccccc1C(Nc1ccccn1)c1c[nH]c2ccccc12 (centres undefined) | 24.5 (≈ 77.2 µM) | 28.7 (≈ 90.4 µM) | 24.9 (≈ 78.5 µM) | 37.6 (≈ 118 µM) | – | – | 71.4 | 71.4 | 71.4 | 71.4 | – | – | – | – | – | –

— ChEMBL document CHEMBL2203199, “Heterocycle-functional gramine analogues: solvent- and catalyst-free synthesis and their inhibition activities against cell proliferation” (Eur J Med Chem, 2012)
